These results are taken from ChEMBL document CHEMBL1268876, “Intrinsic electrophilicity of the 4-methylsulfonyl-2-pyridone scaffold in glucokinase activators: role of glutathione-S-transferases and in vivo quantitation of a glutathione conjugate in rats” (Bioorg Med Chem Lett, 2010).

The subject of series [1] is Liver microsomes. The series is described as follows: Metabolic stability in human liver microsomes assessed as formation of compound at 10 uM in presence of 5 mM GSH and in absence of NADPH by UV chromatography. It is filed as ADME, Microsome. Put shortly: (§1)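 Test compound at 10 µM with 5 mM GSH in human liver microsomes (NADPH-supplemented or not), human liver cytosol, or human placental GST. Incubated 60 min at 37 °C in a shaking water bath open to air; microsomal and cytosolic reactions started by adding the matrix. Controls lacked NADPH and/or GSH. Quenched with ice-cold acetonitrile containing 0.1% formic acid, then centrifuged. Supernatant analyzed by LC–MS/MS with UV detection at 300 nm.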
For orientation: Microsomes from liver hold many membrane-bound enzymes, among them those of drug oxidation.

A short description of series [2]: Metabolic stability in presence of human placental GST assessed as formation of compound at 10 uM in presence of 5 mM GSH and 1.3 mM NADPH by UV chromatography. It is filed as ADME. Put shortly:
as §1

Series [3] can be described thus: Metabolic stability in human liver cytosol assessed as formation of compound at 10 uM in presence of 5 mM GSH and 1.3 mM NADPH by UV chromatography. Type of series: ADME. A digest of the protocol:
as §1

Series [4] in a line: Chemical stability assessed as formation of compound 2 in pH 7.4 phosphate buffer in presence of 5 mM GSH for 60 mins at 37 degC at 10 uM by UV chromatography. Type of series: physicochemical. As to conditions: pH 7.4, 1 h. Put shortly: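 Test compound at 10 µM in 0.1 M phosphate buffer, pH 7.4, with or without 5 mM GSH, 60 min at 37 °C in a shaking water bath open to air. Stopped with ice-cold acetonitrile containing 0.1% formic acid, then centrifuged. Supernatant analyzed by LC–MS/MS and UV (300 nm) on a C18 column with an ammonium formate/acetonitrile gradient.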

Series [5] relates to Liver microsomes. The series is described as follows: Metabolic stability in human liver microsomes assessed as formation of compound at 10 uM in presence of 5 mM GSH and 1.3 mM NADPH by UV chromatography. It is filed as ADME, Microsome. A digest of the protocol: as §1

Consider `Cc1cnc(NC(=O)[C@H](CC2CCCC2)n2cccc(S(C)(=O)=O)c2=O)cn1`, for which the Stability entry in series [1], in series [2], in series [3], in series [4] and in series [5] was “Stable” in each case.
On to `Cc1cnc(NC(=O)[C@H](CC2CCCC2)n2ccc(S(C)(=O)=O)cc2=O)cn1`, for which the Stability entry in series [1], in series [2], in series [3], in series [4] and in series [5] was “Unstable” in each case.
Take `Cc1cnc(NC(=O)[C@H](CC2CCCC2)n2ccccc2=O)cn1`: the Stability entry in series [1], in series [2], in series [3], in series [4] and in series [5] was “Stable” throughout.
Regarding `Cc1cnc(NC(=O)[C@H](CC2CCCC2)n2ccc(Br)cc2=O)cn1`, the Stability result is recorded as “Stable” in series [1]; “Unstable” in series [2]; “Unstable” in series [3]; “Stable” in series [4]; “Stable” in series [5].
Turning to `Cc1cnc(NC(=O)[C@H](CC2CCCC2)n2cc(S(C)(=O)=O)ccc2=O)cn1`, the Stability entry in series [1], in series [2], in series [3], in series [4] and in series [5] was “Stable” throughout.
